Molecules are shown by their SMILES. Converted amounts (≈) assume the structure as drawn.

Holding throughout (type): functional
Assay [1] has as its system Enterobacter cloacae. Nature of the assay: Antibacterial activity against Enterobacter cloacae assessed as percent cumulative susceptible isolates at minimum inhibitory concentration of 0.5 ug/ml by CLSI broth microdilution method. More on the design: scale not given: the % may be the effect or the level left.
The subject of assay [2] is Staphylococcus aureus. Description: Antibacterial activity against methicillin-resistant Staphylococcus aureus assessed as percent cumulative susceptible isolates at minimum inhibitory concentration of 2 ug/ml by CLSI broth microdilution method. Also on record: scale not given: the % may be the effect or the level left. A general note: Broth dilution looks for growth in wells or tubes with falling amounts of substance.

Assay [3] relates to Staphylococcus aureus. Nature of the assay: Antibacterial activity against methicillin-susceptible Staphylococcus aureus assessed as percent cumulative susceptible isolates at minimum inhibitory concentration of <=0.008 ug/ml by CLSI broth microdilution method. Also on record: scale not given: the % may be the effect or the level left.
Assay [4] deals with Staphylococcus epidermidis. Nature of the assay: Antibacterial activity against methicillin-susceptible Staphylococcus epidermidis assessed as percent cumulative susceptible isolates at minimum inhibitory concentration of 1 ug/ml by CLSI broth microdilution method. Also on record: scale not given: the % may be the effect or the level left.
For assay [5], the system named is Staphylococcus aureus. Description: Antibacterial activity against hospital-associated methicillin-resistant Staphylococcus aureus assessed as percent cumulative susceptible isolates at minimum inhibitory concentration of 0.06 ug/ml by CLSI broth microdilution method. Also on record: scale not given: the % may be the effect or the level left.
The subject of assay [6] is Staphylococcus aureus. Nature of the assay: Antibacterial activity against methicillin-resistant Staphylococcus aureus assessed as percent cumulative susceptible isolates at minimum inhibitory concentration of 0.03 ug/ml by CLSI broth microdilution method. More on the design: scale not given: the % may be the effect or the level left. The essentials: (§1)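 Clinical isolates tested by CLSI broth microdilution using 96-well panels of doubling drug dilutions in cation-adjusted Mueller-Hinton broth with 5% lysed horse blood. MIC was read from these panels. Panel quality control used CLSI ATCC strains, including S. pneumoniae 49619, S. aureus 29213, E. faecalis 29212 and E. coli 25922. Cumulative percentages of isolates were tabulated at each MIC.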

Assay [7] relates to Staphylococcus aureus. Description: Antibacterial activity against non-levofloxacin susceptible Staphylococcus aureus assessed as percent cumulative susceptible isolates at minimum inhibitory concentration of 64 ug/ml by CLSI broth microdilution method. Also on record: scale not given: the % may be the effect or the level left.
Assay [8] has as its system Staphylococcus aureus. Description: Antibacterial activity against methicillin-resistant Staphylococcus aureus assessed as percent cumulative susceptible isolates at minimum inhibitory concentration of 0.5 ug/ml by CLSI broth microdilution method. Also on record: scale not given: the % may be the effect or the level left.
Assay [9] relates to Staphylococcus aureus. Nature of the assay: Antibacterial activity against methicillin-susceptible Staphylococcus aureus assessed as percent cumulative susceptible isolates at minimum inhibitory concentration of 0.03 ug/ml by CLSI broth microdilution method. More on the design: scale not given: the % may be the effect or the level left.
Assay [10] is described as follows: Ratio of fAUC (0 to 24 hrs) in in vitro PK/PD model at 750 mg to MIC for Staphylococcus epidermidis.
The test system of assay [11] is Staphylococcus aureus. Nature of the assay: Antibacterial activity against hospital-associated methicillin-resistant Staphylococcus aureus assessed as percent cumulative susceptible isolates at minimum inhibitory concentration of 4 ug/ml by CLSI broth microdilution method. Also on record: scale not given: the % may be the effect or the level left.
In assay [12] the test system is Escherichia coli. Description: Antibacterial activity against Escherichia coli assessed as percent cumulative susceptible isolates at minimum inhibitory concentration of >=[…] by CLSI broth microdilution method. Also on record: scale not given: the % may be the effect or the level left.
The subject of assay [13] is Streptococcus pneumoniae. Nature of the assay: Antibacterial activity against Streptococcus pneumoniae assessed as percent cumulative susceptible isolates at minimum inhibitory concentration of […] by CLSI broth microdilution method. More on the design: scale not given: the % may be the effect or the level left.
For assay [14], the system named is Streptococcus pneumoniae. Nature of the assay: Antibacterial activity against Streptococcus pneumoniae by CLSI M7-A7 broth microdilution method. The essentials: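 Broth microdilution per CLSI guidelines on clinical isolates, using panels of doubling drug dilutions in cation-adjusted Mueller-Hinton broth with 5% lysed horse blood. MIC read per CLSI, and cumulative percentage of isolates inhibited at each concentration tabulated.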

For assay [15], the system named is Escherichia coli. Nature of the assay: Antibacterial activity against Escherichia coli assessed as percent cumulative susceptible isolates at minimum inhibitory concentration of 2 ug/ml by CLSI broth microdilution method. Also on record: scale not given: the % may be the effect or the level left.
Assay [16] relates to Staphylococcus aureus. Description: Antibacterial activity against Levofloxacin-susceptible Staphylococcus aureus assessed as percent cumulative susceptible isolates at minimum inhibitory concentration of 0.06 ug/ml by CLSI broth microdilution method. Also on record: scale not given: the % may be the effect or the level left.
In assay [17] the test system is Staphylococcus aureus. Nature of the assay: Antibacterial activity against community-associated methicillin-resistant Staphylococcus aureus assessed as percent cumulative susceptible isolates at minimum inhibitory concentration of […] by CLSI broth microdilution method. More on the design: scale not given: the % may be the effect or the level left.
In assay [18] the test system is Staphylococcus aureus. Nature of the assay: Antibacterial activity against non-levofloxacin susceptible Staphylococcus aureus assessed as percent cumulative susceptible isolates at minimum inhibitory concentration of 4 ug/ml by CLSI broth microdilution method. More on the design: scale not given: the % may be the effect or the level left.
Assay [19] concerns Proteus mirabilis. Nature of the assay: Antibacterial activity against Proteus mirabilis assessed as percent cumulative susceptible isolates at minimum inhibitory concentration of 0.5 ug/ml by CLSI broth microdilution method. Also on record: scale not given: the % may be the effect or the level left.
In assay [20] the test system is Staphylococcus aureus. Description: Antibacterial activity against community-associated methicillin-resistant Staphylococcus aureus assessed as percent cumulative susceptible isolates at minimum inhibitory concentration of 0.06 ug/ml by CLSI broth microdilution method. Also on record: scale not given: the % may be the effect or the level left.
The subject of assay [21] is Staphylococcus epidermidis. Nature of the assay: Antibacterial activity against methicillin-susceptible Staphylococcus epidermidis assessed as percent cumulative susceptible isolates at minimum inhibitory concentration of […] by CLSI broth microdilution method. Also on record: scale not given: the % may be the effect or the level left.
Assay [22] relates to Enterococcus faecalis. Description: Antibacterial activity against Enterococcus faecalis assessed as percent cumulative susceptible isolates at minimum inhibitory concentration of 0.5 ug/ml by CLSI broth microdilution method. Also on record: scale not given: the % may be the effect or the level left.
Assay [23] concerns Staphylococcus aureus. Description: Antibacterial activity against non-levofloxacin susceptible Staphylococcus aureus assessed as percent cumulative susceptible isolates at minimum inhibitory concentration of 1 ug/ml by CLSI broth microdilution method. Also on record: scale not given: the % may be the effect or the level left.
Assay [24] concerns Staphylococcus aureus. Description: Antibacterial activity against methicillin-resistant Staphylococcus aureus assessed as percent cumulative susceptible isolates at minimum inhibitory concentration of […] by CLSI broth microdilution method. Also on record: scale not given: the % may be the effect or the level left.
In assay [25] the test system is Staphylococcus aureus. Description: Antibacterial activity against methicillin-resistant Staphylococcus aureus assessed as percent cumulative susceptible isolates at minimum inhibitory concentration of 0.06 ug/ml by CLSI broth microdilution method. More on the design: scale not given: the % may be the effect or the level left.
Assay [26] relates to Proteus mirabilis. Nature of the assay: Antibacterial activity against Proteus mirabilis assessed as percent cumulative susceptible isolates at minimum inhibitory concentration of 2 ug/ml by CLSI broth microdilution method. More on the design: scale not given: the % may be the effect or the level left.
In assay [27] the test system is Proteus mirabilis. Nature of the assay: Antibacterial activity against Proteus mirabilis assessed as percent cumulative susceptible isolates at minimum inhibitory concentration of 8 ug/ml by CLSI broth microdilution method. Also on record: scale not given: the % may be the effect or the level left.
For assay [28], the system named is Streptococcus pneumoniae. Nature of the assay: Antibacterial activity against Streptococcus pneumoniae assessed as percent cumulative susceptible isolates at minimum inhibitory concentration of 0.5 ug/ml by CLSI broth microdilution method. More on the design: scale not given: the % may be the effect or the level left.
For assay [29], the system named is Pseudomonas aeruginosa. Description: Antibacterial activity against Pseudomonas aeruginosa assessed as percent cumulative susceptible isolates at minimum inhibitory concentration of 0.06 ug/ml by CLSI broth microdilution method. More on the design: scale not given: the % may be the effect or the level left.
Assay [30] has as its system Enterococcus faecium. Nature of the assay: Antibacterial activity against Enterococcus faecium assessed as percent cumulative susceptible isolates at minimum inhibitory concentration of 1 ug/ml by CLSI broth microdilution method. Also on record: scale not given: the % may be the effect or the level left.
For assay [31], the system named is Stenotrophomonas maltophilia. Nature of the assay: Antibacterial activity against Stenotrophomonas maltophilia assessed as percent cumulative susceptible isolates at minimum inhibitory concentration of 8 ug/ml by CLSI broth microdilution method. More on the design: scale not given: the % may be the effect or the level left.
Assay [32] has as its system Staphylococcus aureus. Nature of the assay: Antibacterial activity against community-associated methicillin-resistant Staphylococcus aureus assessed as percent cumulative susceptible isolates at minimum inhibitory concentration of 8 ug/ml by CLSI broth microdilution method. More on the design: scale not given: the % may be the effect or the level left. The essentials:
as §1

Assay [33] deals with Stenotrophomonas maltophilia. Nature of the assay: Antibacterial activity against Stenotrophomonas maltophilia assessed as percent cumulative susceptible isolates at minimum inhibitory concentration of 0.06 ug/ml by CLSI broth microdilution method. Also on record: scale not given: the % may be the effect or the level left.

Broadly, the MIC90 is the lowest concentration that inhibits either 90% of growth or 90% of the strains tested, depending on the study. Consider `COc1c(N2C[C@@H](C)C[C@H](N)C2)ccc2c(=O)c(C(=O)O)cn(C3CC3)c12` [NEMONOXACIN], for which the Activity in [1] was determined as 90.3%; in [2] it was 37.8%; in assay [3], 5.6%; in assay [4], 95.3%; in assay [5], 3%; in assay [6], 6.3%. Also, the Activity in assay [7] turned out to be 100%; in assay [8], 24.4%; in assay [9], 71.9%; in assay [11] it was 57.6%; in assay [12], 100%; in assay [13] it was 91%. Further, the Activity in [15] stood at 75.5%; in [16], 97.1%; in assay [17] it was 16%; in [18], 67.3%; in [19] it was 54.5%; in [20], 28%. Further, the Activity in assay [21] turned out to be 37.2%; in [22] it was 70.4%; in assay [23], 30.6%; in [24], 4.7%; in assay [25] it was 6.3%; in assay [26] it was 78.8%. Further, the RatioAUC/MIC in [10] was 98. The MIC90 in assay [14] is 0.015 µg/mL (≈ 0.0404 µM).

As for `C[C@H]1COc2c(N3CCN(C)CC3)c(F)cc3c(=O)c(C(=O)O)cn1c23.C[C@H]1COc2c(N3CCN(C)CC3)c(F)cc3c(=O)c(C(=O)O)cn1c23.O` [LEVOFLOXACIN], the Activity in [27] came out at 97%; in [28], 69.3%; in assay [29] it was 2.2%; in assay [30], 10.5%; in assay [31], 92.3%; in [32] it was 96%. Further, the Activity in [33] is 3.8%.
